# Data as given in the M2OR odorant receptor database.
# Target: T1, OR1A1 (Homo sapiens) (UniProt Q9P1Q5)
# T1 sequence (whole entry): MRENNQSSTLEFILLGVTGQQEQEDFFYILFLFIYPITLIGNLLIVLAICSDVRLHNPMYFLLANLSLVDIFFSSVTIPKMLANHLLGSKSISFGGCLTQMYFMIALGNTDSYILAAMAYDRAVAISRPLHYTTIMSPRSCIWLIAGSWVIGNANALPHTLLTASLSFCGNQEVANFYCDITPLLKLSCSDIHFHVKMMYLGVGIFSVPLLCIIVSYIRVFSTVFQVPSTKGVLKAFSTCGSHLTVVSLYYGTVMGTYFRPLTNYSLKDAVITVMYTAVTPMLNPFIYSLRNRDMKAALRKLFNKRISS
# Details: stereoisomer not certain
# In short: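 Whether a receptor–molecule pair is responsive (active) rests on the original authors' judgment that its measured signal was statistically different from baseline. Pairs without that judgment are non-responsive (inactive). Sources used varied assay methods, commonly transient luciferase assays in mammalian cell lines.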
# 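Note: active if original authors judged signal statistically different from baseline.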
row,Structure (SMILES),odorant receptor agonist call
1,CC(C)c1ccc(C=O)cc1,inactive
2,CCc1cnccn1,inactive
3,CCCCC1CCC(=O)O1 (configuration not stated),inactive
4,CC1(C)C2CC=C(C=O)C1C2 (configuration not stated),inactive
5,CCC=CCCCCCC=O,active
6,O=C1Cc2ccccc2O1,inactive
7,CCCCCc1ccccn1,active
8,CC(=O)c1ccccc1N,inactive
9,CCOC(=O)CCC(C)C,inactive
10,C=CC(O)CCCCC (configuration not stated),active
11,CC(C)=CCCC(C)CCO (configuration not stated),active
12,COC(=O)C=Cc1ccccc1,inactive
13,CCCCC(C)CCC(=O)O (configuration not stated),inactive
14,CCCCS,inactive
15,CCC(C)COC(C)=O (configuration not stated),inactive
16,C=C(C)c1ccc(C)cc1,inactive
17,CCCc1ccc(O)c(OC)c1,inactive
18,CCC(C)CO (configuration not stated),inactive
19,C=C(C)C1CC=C(C)CC1 (configuration not stated),active

row,Structure (SMILES),odorant receptor agonist call
1,CCCCC(=O)CC(C)=O,active
2,CCCC(O)CC(=O)OCC (configuration not stated),inactive
3,CSSc1ccoc1C,inactive
4,CCC(S)C(C)=O (configuration not stated),inactive
5,CCO,inactive
6,Cc1occc1S,inactive
7,CCOC(=O)C=Cc1ccccc1,inactive
8,CCC=O,inactive
9,C=C1CCC2CC1C2(C)C (configuration not stated),inactive
10,COc1ccccc1,inactive
11,CCOC(=O)C1CCCCC1,active
12,CC(=O)C(C)C(C)=O,inactive
13,CCc1ncc(C)nc1CC,inactive
14,CCCCC(C)=O,inactive
15,CC1CCC(C(C)C)C(=O)C1 (configuration not stated),active
16,CCCCCCCCC=CC=O,inactive
17,Cc1cccc(C)c1O,inactive
18,CSCCCO,inactive
